Experimental data reported in ChEMBL document CHEMBL1132620, “Piperazine imidazo[1,5-a]quinoxaline ureas as high-affinity GABAA ligands of dual functionality” (J Med Chem, 1999).
The source made the active and inactive calls. The rule behind the calls is not given here.

Key:
[1] = Half-life after po dose of 5.22 mg/kg in rats; type: ADME, organism-based; design: dose 5.22 mg/kg, route oral; conditions: rat, in vivo
[2] = molecular target: T1, GABA-A receptor; anion channel (Rattus norvegicus) (UniProt O09028+P15431+P18506+P18508+P19969+P20236+P23574+P23576+P28471+P28473+P30191+P62813+P63079+P63138+Q91ZM7+Q9ES14); experiment: (§1) Displacement of [3H]flunitrazepam from GABA-A benzodiazepine receptor of rat cortical membranes; type: cell membranes; design: concentration or dose not given beside the values; conditions: Membrane, concentration not given here
How it was run: (§2)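 Rat membranes incubated 60 min at 4 °C with [3H]flunitrazepam, 50 µg membrane protein and graded test drug in 200 µL containing NaCl, 10 mM Hepes/Tris pH 7.4 and 1 mM MgCl2; bound ligand separated by rapid filtration on GF/B; mean affinity, SE ≤10% of mean.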

[3] = tested on: Rattus norvegicus; experiment: Geller-cook activity was determined using wilcoxon signed rank test on non punished schedule at dose 3 mg/kg in rats; type: functional
How it was run: (§3)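 Geller–Cook conflict schedule with punished and nonpunished response rates recorded per treatment; 6 animals per dose, controls 12–17; each dose compared to its own control by Wilcoxon signed rank test, p < 0.05.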

[4] = Half-life after iv dose of 5.10 mg/kg in rats; type: ADME, organism-based; design: dose 5.1 mg/kg, route intravenous; conditions: rat, in vivo, 5.1 mg/kg
[5] = tested on: Rattus norvegicus; experiment: Mean number of shocks produced by the compound in rats at a dose of 0 mg/kg was determined by vogel's punished licking assay; type: functional
How it was run: (§4)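 Vogel punished licking test in rats; number of shocks accepted recorded per dose group (n 6–10); each dose compared with the 0 mg/kg group of the same experiment by Wilcoxon rank sum test.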

[6] = Maximum serum concentration after po dose of 5.22 mg/kg in rats; type: ADME, organism-based; design: dose 5.22 mg/kg, route oral; conditions: rat
[7] = molecular target: GABA-A receptor; anion channel; experiment: as §1; type: cell membranes, Membrane; how it was run: as §2
[8] = tested on: Rattus norvegicus; experiment: Mean number of shocks produced by CDPZ in rats at a dose of 12 mg/kg was determined by vogel's punished licking assay; type: functional; how it was run: as §4
[9] = tested on: Rattus norvegicus; experiment: Geller-cook activity was determined using wilcoxon signed rank test on punished schedule at dose 3 mg/kg in rats; type: functional; how it was run: as §3
[10] = Time at which Cmax was reached was determined after po dose of 5.22 mg/kg of compound in rats; type: ADME, organism-based; design: dose 5.22 mg/kg, route oral; conditions: rat, in vivo
How it was run: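 Male Sprague–Dawley rats dosed orally with compound in a solution formulation, n = 3–4 per compound; serum drug concentrations measured over time, lower limit of quantitation 50 ng/mL. Tmax reported as the range of observed values across animals.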

[11] = species: Mus musculus; experiment: Ability to antagonize the muscle relaxation effect in mice caused by a benzodiazepine full agonist, triazolam.; type: functional
How it was run: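 Muscle relaxation induced by triazolam; test compound and triazolam given separately, traction scored 30 min after dosing; ED50 for blocking the relaxant effect.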

[12] = tested on: Rattus norvegicus; experiment: Mean number of shocks produced by the compound in rats at a dose of 0.3 mg/kg was determined by vogel's punished licking assay; type: functional; how it was run: as §4
[13] = Total plasma clearance after iv dose of 5.10 mg/kg in rats; type: ADME, organism-based; design: dose 5.1 mg/kg, route intravenous; conditions: rat, 5.1 mg/kg, read-out: Clp (converted)
[14] = tested on: Mus musculus; experiment: In vivo acute electroshock physical dependence activity in mice; Active; type: functional, organism-based
[15] = molecular target: GABA A receptor alpha-3/beta-2/gamma-2 (Homo sapiens) (UniProt P47870+P18507+P34903); experiment: In vitro GABA-mediated chloride current in A293 cells expressing GABA-A benzodiazepine receptor alpha-3-beta-2-gamma-2 subunits at 5 uM; type: functional, cell-based; conditions: HEK293
[16] = Area under curve was determined for the compound after po dose of 5.22 mg/kg in rats; type: ADME, organism-based; design: dose 5.22 mg/kg, route oral; conditions: rat, in vivo
[17] = Area under curve was determined for the compound after iv dose of 5.10 mg/kg in rats; type: ADME, organism-based; design: dose 5.1 mg/kg, route intravenous; conditions: rat, in vivo, 5.1 mg/kg
[18] = tested on: Rattus norvegicus; experiment: Mean number of shocks produced by the compound in rats at a dose of 1 mg/kg was determined by vogel's punished licking assay; type: functional; how it was run: as §4
[19] = tested on: Mus musculus; experiment: In vivo efficacy is evaluated by percent control of cerebellar GMP levels in (drug+stress) treated mice/mice under stress; type: functional; design: concentration or dose not given beside the values
How it was run: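 Male CF-1 mice given drug orally in vehicle 122 before electric footshock stress, controls given vehicle (1 mL/100 g); killed 30 min after treatment; cerebellum homogenized in 1% perchloric acid, iced 30 min, boiled 5 min, spun 17000g 20 min; supernatant cGMP by radioimmunoassay, expressed as % of stress control.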

[20] = molecular target: T2, GABA-A receptor; alpha-1/beta-2/gamma-2 (Homo sapiens) (UniProt P14867+P47870+P18507); experiment: (§5) In vitro GABA-mediated chloride current in A293 cells expressing GABA-A benzodiazepine receptor alpha-1-beta-2-gamma-2 subunits at 5 uM; type: functional, cell-based; conditions: HEK293
[21] = molecular target: T1, GABA-A receptor; anion channel (Rattus norvegicus); experiment: Shift in [35S]TBPS binding to GABA-A Benzodiazepine receptor of rat brain membrane
[22] = tested on: Rattus norvegicus; experiment: Mean number of shocks produced by the compound in rats at a dose of 10 mg/kg was determined by vogel's punished licking assay; type: functional; how it was run: as §4
[23] = tested on: Rattus norvegicus; experiment: Geller-cook activity was determined using wilcoxon signed rank test on non punished schedule at dose 1 mg/kg in rats; type: functional; how it was run: as §3
[24] = tested on: Rattus norvegicus; experiment: Geller-cook activity was determined using wilcoxon signed rank test on punished schedule at dose 1 mg/kg in rats; type: functional; how it was run: as §3
[25] = tested on: Rattus norvegicus; experiment: In vivo efficacy evaluated for ability to antagonize metrazole induced clonic convulsions in rat after ip injection; type: functional
[26] = molecular target: T2, GABA-A receptor; alpha-1/beta-2/gamma-2 (Homo sapiens); experiment: as §5; type: functional, cell-based; conditions: HEK293; remark: listed apart in the source
[27] = Oral bioavailability in rats at a dose of 5.22 mg/kg; type: ADME, organism-based; conditions: rat, in vivo
[28] = tested on: Rattus norvegicus; experiment: Mean number of shocks produced by the compound in rats at a dose of 3 mg/kg was determined by vogel's punished licking assay; type: functional; how it was run: as §4

half-life [1]: 1.8 h | inhibition [2]: 71% | half-life [4]: 1.2 h | Cmax [6]: 1170 ng/mL | Ki [7]: 3.27 nM | Tmax [10]: 0.5 h | clearance [13]: 25.2 mL/min/kg | Change in Cl- current [15]: 0.54 | AUC [16]: 3570 ng·h/mL | AUC [17]: 3540 ng·h/mL | Change in Cl- current [20]: 0.3 | Shift [21]: 0.48 | Change in Cl- current [26]: 0.85 | bioavailability [27]: 101%
SMILES: CCCC(=O)O.C[C@@H]1CN(C(=O)N2Cc3c(C(=O)OC(C)(C)C)ncn3-c3ccc(Cl)cc32)C[C@H](C)N1
Gellar cook activity [3]: 43 | Mean no. of shocks [5]: 3.8 | Mean no. of shocks [8]: 19 | Gellar cook activity [9]: 27 | ED50 [11]: > 30 mg/kg | Mean no. of shocks [12]: 5.3 | Acute electroshock activity [14]: Active | Mean no. of shocks [18]: 3.1 | Control [19]: 64% | Mean no. of shocks [22]: 12 | Gellar cook activity [23]: 47 | Gellar cook activity [24]: 46 | ED50 [25]: 3.7 mg/kg | Mean no. of shocks [28]: 5.7
